{"source": "ChEMBL document CHEMBL2417530", "about": "“Coumarin derivatives protect against ischemic brain injury in rats” (Eur J Med Chem, 2013)", "key": {"Rattus norvegicus [1]": {"test_system": "Rattus norvegicus", "test": "In vivo neuroprotective activity in Sprague-Dawley rat transient middle cerebral artery occlusion model assessed as reduction of brain-water content at 6 mg/kg, iv measured 24 hrs post reperfusion", "type": "functional, organism-based", "parameters": "dose 6 mg/kg", "method_in_brief": "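Male SD rats (7 weeks, 260-280 g) had 60 min transient right MCA occlusion with a nylon filament, then reperfusion. Saline or drug (1.5, 3.0, 6.0 mg/kg) was injected iv at reperfusion. Animals without neurological deficit were replaced. At 24 h brains were oven-dried at 110 °C for 24 h, and water content was taken as (wet−dry)/wet; n = 12.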"}, "Rattus norvegicus [2]": {"test_system": "Rattus norvegicus", "test": "In vivo neuroprotective activity in Sprague-Dawley rat transient middle cerebral artery occlusion model assessed as reduction of infarct size at 6 mg/kg, iv measured 24 hrs post reperfusion by TTC staining assay relative to vehicle-treated control", "type": "functional", "method_in_brief": "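Male Sprague-Dawley rats, 7 weeks, 260–280 g, under 10% chloral hydrate ip. Right MCA occluded 60 min by tip-burned 4-0 nylon thread via common carotid, then reperfused. Saline or drug given iv at reperfusion, ethanol as cosolvent. Killed 24 h later; six 2 mm slices in 1% TTC in PBS, 37 °C, 30 min. Infarct area traced as % of total area; n = 12.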"}, "PC-12": {"test_system": "PC-12", "test": "Neuroprotective activity in rat PC12 cells assessed as attenuation of oxygen-glucose deprivation-induced cellular damage at 10 uM by MTT assay relative to control", "type": "functional", "method_in_brief": "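PC12 cells were seeded at 5×10^3/well for 24 h. OGD insult was low-glucose medium plus 5 mM sodium dithionite for 24 h, given together with 10 µM compound. MTT (5 mg/mL) was added for 4 h and absorbance read at 570 nm. Viability was expressed as % of full-medium control; n = 3.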"}, "[3]": {"test": "Cytotoxicity against rat PC12 cells assessed as cell proliferation at 10 uM by MTT assay relative to control", "type": "cell-based, PC-12", "conditions": "read-out: Activity", "method_in_brief": "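PC12 cells were grown in DMEM with 5% FBS, 5% horse serum and 2 mM glutamine at 37 °C, 5% CO2. They were seeded at 5×10^3 cells/well for 24 h, then exposed to 10 µM compound in full medium. Viability was read by MTT (5 mg/mL, 4 h) at 570 nm as % of control absorbance; n = 3.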"}}, "note": "Calls of active or inactive are those of the source. No cut-off for these calls is given here."}
{"smiles": "CC1=NN(c2ccccc2)C(=O)C1", "values": [{"measurement": "Activity", "setting": "Rattus norvegicus [1]", "result": "Active"}, {"measurement": "Activity", "setting": "Rattus norvegicus [2]", "result": "Active"}]}
{"smiles": "Cc1c(N2CCN(C)CC2)c(=O)oc2cc(OCCN3CCCCC3)ccc12", "values": [{"measurement": "Activity", "setting": "PC-12", "result": 45.3, "unit": "%"}, {"measurement": "viability at 10 µM", "setting": "[3]", "result": 95.4, "unit": "%"}]}
{"smiles": "Cc1c(N2CCN(C)CC2)c(=O)oc2cc(O)cc(OCCCN)c12", "values": [{"measurement": "Activity", "setting": "PC-12", "result": 40.5, "unit": "%"}, {"measurement": "viability at 10 µM", "setting": "[3]", "result": 107, "unit": "%"}]}
{"smiles": "Cc1c(N2CCN(c3ccc(F)cc3)CC2)c(=O)oc2cc(O)cc(O)c12", "values": [{"measurement": "Activity", "setting": "PC-12", "result": 47, "unit": "%"}, {"measurement": "viability at 10 µM", "setting": "[3]", "result": 103, "unit": "%"}]}
{"smiles": "CCCCCCCCOc1cc(O)cc2oc(=O)c(N3CCN(C)CC3)c(C)c12", "values": [{"measurement": "Activity", "setting": "PC-12", "result": 15.6, "unit": "%"}, {"measurement": "viability at 10 µM", "setting": "[3]", "result": 59.4, "unit": "%"}]}
{"smiles": "Cc1c(N2CCN(C(=O)Nc3ccc(C(C)C)cc3)CC2)c(=O)oc2cc(O)cc(O)c12", "values": [{"measurement": "Activity", "setting": "PC-12", "result": 46.3, "unit": "%"}, {"measurement": "viability at 10 µM", "setting": "[3]", "result": 97.3, "unit": "%"}]}
{"smiles": "C=CC(=O)N1CCN(c2c(C)c3c(O)cc(O)cc3oc2=O)CC1", "values": [{"measurement": "Activity", "setting": "PC-12", "result": 48.3, "unit": "%"}, {"measurement": "viability at 10 µM", "setting": "[3]", "result": 98.5, "unit": "%"}]}
{"smiles": "Cc1c(N2CCN(C(=O)Nc3ccccc3Oc3ccccc3)CC2)c(=O)oc2cc(O)cc(O)c12", "values": [{"measurement": "Activity", "setting": "PC-12", "result": 49.3, "unit": "%"}, {"measurement": "viability at 10 µM", "setting": "[3]", "result": 97.9, "unit": "%"}]}
{"smiles": "Cc1c(N2CCN(C(=O)c3ccccc3)CC2)c(=O)oc2cc(O)cc(O)c12", "values": [{"measurement": "Activity", "setting": "PC-12", "result": 44.6, "unit": "%"}, {"measurement": "viability at 10 µM", "setting": "[3]", "result": 100, "unit": "%"}]}
{"smiles": "Cc1c(N2CCN(C)CC2)c(=O)oc2cc(O)cc(OCCCCl)c12", "values": [{"measurement": "Activity", "setting": "PC-12", "result": 36.3, "unit": "%"}, {"measurement": "viability at 10 µM", "setting": "[3]", "result": 197, "unit": "%"}]}
{"smiles": "Cc1c(N2CCN(C)CC2)c(=O)oc2cc(O)cc(OCC3CC3)c12", "values": [{"measurement": "Activity", "setting": "PC-12", "result": 37.7, "unit": "%"}, {"measurement": "viability at 10 µM", "setting": "[3]", "result": 184, "unit": "%"}]}
{"smiles": "Cc1c(N2CCN(C)CC2)c(=O)oc2cc(N(C)C)ccc12", "values": [{"measurement": "Activity", "setting": "PC-12", "result": 45.8, "unit": "%"}, {"measurement": "viability at 10 µM", "setting": "[3]", "result": 97.8, "unit": "%"}]}
{"smiles": "Cc1c(N2CCN(C)CC2)c(=O)oc2cc(OCCc3cccs3)ccc12", "values": [{"measurement": "Activity", "setting": "PC-12", "result": 43.7, "unit": "%"}, {"measurement": "viability at 10 µM", "setting": "[3]", "result": 110, "unit": "%"}]}
{"smiles": "Cc1c(N2CCN(C)CC2)c(=O)oc2cc(O)cc(OCCNS(C)(=O)=O)c12", "values": [{"measurement": "Activity", "setting": "PC-12", "result": 40.3, "unit": "%"}, {"measurement": "viability at 10 µM", "setting": "[3]", "result": 103, "unit": "%"}]}
{"smiles": "CC(=O)N1CCN(c2c(C)c3c(O)cc(O)cc3oc2=O)CC1", "values": [{"measurement": "Activity", "setting": "PC-12", "result": 48.4, "unit": "%"}, {"measurement": "viability at 10 µM", "setting": "[3]", "result": 98.1, "unit": "%"}]}
{"smiles": "CCC(CC)CN1CCN(c2c(C)c3c(O)cc(O)cc3oc2=O)CC1", "values": [{"measurement": "Activity", "setting": "PC-12", "result": 49.5, "unit": "%"}, {"measurement": "viability at 10 µM", "setting": "[3]", "result": 102, "unit": "%"}]}
